Shown are actives, neighbours in structure and some others; about 5.5% of the full set was active somewhere.
PLAP act – PLAP enzyme activators, biochemical, luminescence, HTS | Alkaline phosphatase, placental type (Homo sapiens), P05187 | activation fold at 20 µM | 96,000 tested, 1.2% active | purified PLAP enzyme, luminescent substrate read-out; hits give high values | AID 696, 2007; in the data active = activation fold above about 2
Ecoli tolC – growth inhibitors of E. coli tolC mutant, primary screen, strain BW25113 ΔtolC::kan, 384-well; OD615; growth inhibition, % at 10 µM (by protocol); 65,000 tested, 2.2% active;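 active = growth inhibition at or above a cutoff equal to the mean over every tested compound plus 3 SD, cut at about 60% in these data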;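 also: growth measured after 20 h incubation at 37 °C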
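Test system: tolC-deleted E. coli BW25113; medium: LB with kanamycin 50 µg/mL; compound: single-point testing at 10 µM; incubation: 20 h compound exposure of bacteria at 37 °C; signal: OD at 615 nm; evaluation: growth inhibition in percent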
HePTP inhibitor – inhibitors of human HePTP phosphatase, primary screen, biochemical, absorbance, leukemia target. Tyrosine-protein phosphatase non-receptor type 7 (Homo sapiens), P35236. recombinant HePTP phosphatase activity, OD absorbance. inhibition, % at 20 µM. 110,000 tested, 0.64% active. AID 521, 2006; in the data active = inhibition above about 50%;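 also: plate controls were vehicle for no effect and reference inhibitor for full effect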
Target sequence (P35236 whole entry, looked up): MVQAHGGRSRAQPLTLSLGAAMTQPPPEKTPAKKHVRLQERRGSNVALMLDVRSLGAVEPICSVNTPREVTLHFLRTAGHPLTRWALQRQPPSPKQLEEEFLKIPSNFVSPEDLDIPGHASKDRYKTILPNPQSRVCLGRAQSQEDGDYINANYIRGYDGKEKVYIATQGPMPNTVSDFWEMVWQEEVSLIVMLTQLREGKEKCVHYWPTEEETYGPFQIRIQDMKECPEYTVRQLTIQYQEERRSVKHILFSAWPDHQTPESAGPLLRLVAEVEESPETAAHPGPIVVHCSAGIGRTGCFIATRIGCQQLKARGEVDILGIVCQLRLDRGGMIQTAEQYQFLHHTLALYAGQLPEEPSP
PostGolgi yeast – phenotypic screen on post-Golgi transport, primary screen; post-Golgi transport phenotypic cell assay; inhibition, % at 10 µM; 98,000 tested, 0.9% active;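 also: yeast cells grown in 1536-well plates; yeast grown about 18 h at 30C before absorbance read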
Ecoli WT expand – growth inhibitors of wild-type E. coli, primary screen, strain BW25113, expanded library, OD600 | AID 710, 2007 | growth inhibition, % at 100 µM | 98,000 tested, 0.15% active | OD600 absorbance;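 active = growth inhibition above about 50% at one test dose, limit read from the data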;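 also: growth measured after 20 h incubation at 37 °C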
PostGolgi ctrl – growth inhibition of yeast control strain, primary screen, counter-screen for post-Golgi transport modulator project; efflux-deficient yeast background strain, growth absorbance A615, 16 h; inhibition, % at 10 µM; 98,000 tested, 5% active; AID 738, 2007
* hit, by the source's call; / = not tested or not shown; ! = not confirmed by another sample. Rule as the data show it, unless noted: active = inhibition above about 30%; inactive = the rest.

SMILES	PLAP act	Ecoli tolC	HePTP inhibitor	PostGolgi yeast	Ecoli WT expand	PostGolgi ctrl
O=C(CSc1nc2ccccc2[nH]1)c1ccc(-c2ccccc2)cc1	/	/	0.0	/	/	/
CCOC(=O)c1c(N)sc(C(O)(C(F)(F)F)C(F)(F)F)c1-c1ccc(Cl)cc1	1.4	/	/	-1.1	1.0	71.8*
O=C(CCN1C(=O)c2ccccc2C1=O)N1CCN(Cc2ccc(Cl)cc2)CC1	/	/	-7.5	/	/	/
Cc1cc(Br)ccc1NC(=O)c1ccccc1	/	/	-13.2	/	/	/
c1ccc(-c2nc3nonc3nc2-c2ccccc2)cc1	0.8	48.1	-9.2	15.9	-13.0	31.3*
COc1cccc(NC(=O)CN2CCN(c3ccccc3F)CC2)c1	0.8	8.4	12.1	-7.9	1.0	32.1*
O=[N+]([O-])c1ccc2c(c1)c1ccccc1n2CO	/	/	-7.2	/	/	/
Cc1n[nH]c(C)c1S(=O)(=O)N(CC(=O)NC1CCCC1)c1ccc(C(C)C)cc1	2.3*	2.5	4.6	-4.9	-7.0	3.9
CCn1c(SCC#N)nc2c(c1=O)C1(CCCC1)Cc1ccccc1-2	1.6	53.2	11.7	0.3	0.0	51.6*
O=C(NC(Cc1c[nH]c2ccccc12)C(=O)O)c1ccco1 (stereo not given)	1.1	/	/	-8.4	6.0	30.2*
Cc1ccc2nc(SCC(=O)Nc3ccc(Br)cc3)[nH]c2c1	/	/	9.3	/	/	/
COC(=O)c1[nH]c2ccc(C)cc2c1NC(=O)CN1CCCCC1C (stereo not given)	/	5.8	2.6	/	/	/
O=C1NC(=S)SC1=C1CCCC1	1.1	/	/	22.9	8.0	56.0*
COc1ccc(-c2ccnc3nc(N4CCN(c5ccccc5)CC4)nn23)cc1	1.6	/	/	-1.7	-4.0	53.3*
CC1=C(C(=O)Nc2ccc(C)cc2)C(c2ccc(C)cc2)NC(=O)N1 (stereo not given)	/	/	-0.9	/	/	/
CC(=O)Nc1ccc(S(=O)(=O)NCCC(C)C)cc1	/	/	2.9	/	/	/
c1ccc(CCc2nn3c(C4COc5ccccc5O4)nnc3s2)cc1 (stereo not given)	1.2	26.7	-12.0	5.4	1.0	30.7*
Cc1cc(OCC(=O)O)c2cccc(C)c2n1	0.8	-18.4	3.5	19.0	-5.0	2.5
Cc1cc(N2CCN(C(=O)c3ccco3)CC2)n2nc(-c3cccc(F)c3)cc2n1	1.1	-2.3	6.9	-7.2	4.0	46.8*
COc1ccccc1NC(=S)NCCc1c[nH]c2ccccc12	0.8	/	/	1.8	8.0	-3.9
COc1ccccc1-c1cc2nc(C)c(CCC(=O)NC(C)CCc3ccco3)c(C)n2n1 (stereo not given)	1.6	/	/	1.7	0.0	37.3*
CCOC(=O)C1=C(C)N=c2s/c(=C/c3cccc([N+](=O)[O-])c3)c(=O)n2C1c1ccccc1Cl (stereo not given)	/	/	0.9	/	/	/
O=C1OC(c2ccccc2)=N/C1=C1/c2ccccc2-c2ccc([N+](=O)[O-])cc21	/	/	2.5	/	/	/
Cc1cccc(C)c1OCCCN1CCC(C)CC1	/	/	0.6	/	/	/
Cc1ccc(S(=O)(=O)Oc2cccc(/C=C3/SC(=S)N(c4ccccc4)C3=O)c2)cc1	/	/	-9.8	/	/	/
SMILES	PLAP act	Ecoli tolC	HePTP inhibitor	PostGolgi yeast	Ecoli WT expand	PostGolgi ctrl
O=C(NCC(c1cccnc1)N1CCN(c2ccccc2F)CC1)c1cccc(Cl)c1 (stereo not given)	1.6	7.8	-6.9	47.0*	-6.0	24.1
O=C(NCCN1CCN(Cc2ccccc2)CC1)C1c2ccccc2C(=O)N2CCc3ccccc3C12 (stereo not given)	1.5	-5.5	3.5	8.8	-1.0	1.5
CCCCC1CCC(c2nc(-c3ccccn3)no2)CC1 (stereo not given)	1.1	33.2	1.3	-6.3	10.0	38.0*
CCc1ccccc1NC(=O)CSc1nnc([C@@H]2CCCN2C(=O)OC(C)(C)C)o1	2.1*	-4.9	1.5	-0.3	12.0	-3.1
COC(=O)c1[nH]c2ccc(F)cc2c1NS(=O)(=O)c1ccc(OC)cc1OC	0.9	35.9	1.1	3.0	-3.0	18.2
CCOC(=O)c1c(-c2ccccc2)oc2ccc(OC(C)=O)cc12	0.8	/	/	-6.8	-12.0	31.8*
CCOc1cc(CNCCO)cc(Br)c1OCc1ccc(Cl)cc1	1.1	/	/	1.2	78.0*	27.1
O=[N+]([O-])c1ccc(OC(CNS(=O)(=O)c2ccc(Cl)cc2)c2ccccc2)cc1 (stereo not given)	/	/	-4.2	/	/	/
CCOC(=O)c1c(-c2cccs2)csc1NC(=O)C(C)(C)C	1.4	/	/	0.6	4.0	1.9
CCOC(=O)CSc1nc2cc(C)cc(C)c2cc1C#N	0.9	-0.9	-4.6	9.9	-10.0	5.5
c1ccc(Nc2nc(-c3cccs3)cs2)nc1	/	100.0*	-0.7	-8.1	4.0	30.9*
O=C(CSc1ncn[nH]1)N1CCN(S(=O)(=O)c2ccc(Cl)cc2)CC1	2.1*	/	/	-0.6	-3.0	0.1
O=C1NN(c2ccccc2)C(=O)/C1=C/c1ccc(Br)o1	/	/	102.4*	/	/	/
N#Cc1c(NCc2ccccc2)ccnc1SCc1ccccc1	/	/	-2.5	/	/	/
CCn1c(CNC(=O)COc2ccc(C(C)C)cc2)nnc1SCC(=O)Nc1ccccc1F	2*	/	/	5.1	-1.0	3.4
Cc1cccc(C)c1NC(=O)Cc1ccc(Br)cc1	/	/	8.9	/	/	/
N#Cc1nc(-c2ccc(OCc3ccccc3)cc2)oc1NCCCn1ccnc1	1.2	100.0*	5.3	7.1	5.0	18.8
CCC(OC(=O)CC1Sc2ccccc2NC1=O)C(=O)NCC1CCCO1 (stereo not given)	2*	-13.5	7.3	3.9	-3.0	9.8
CCN(CC)CCNC(=O)c1ccc(Cl)c(Cl)c1	/	/	-2.2	/	/	/
COc1cc(/C=C2\C(=O)NC(=S)N(c3ccc(F)cc3)C2=O)ccc1O	/	/	-2.9	/	/	/
COc1cc(Nc2nc(-c3ccccc3)c3cc(C)ccc3n2)cc(OC)c1OC	0.6	/	/	-1.4	-10.0	35.4*
CC(C)c1ccc(NC(=O)N(CCc2nc3ccccc3[nH]2)C2CCCC2)cc1	0.8	/	/	7.8	-1.0	16.1
Cc1ccc2c(c1)c1c(n2CC(O)Cn2nc(C)c(Br)c2C)C(=O)CCC1 (stereo not given)	1	-7.4	4.4	-5.3	-11.0	8.1
O=C1NCC(c2ccccc2)C1C(=O)N/N=C\c1ccc(-c2cccc(Cl)c2Cl)o1 (stereo not given)	1.7	/	/	-4.9	-6.0	21.3
COc1ccc(/C=C/C(=O)NCc2ccc(OC)cc2)cc1	/	/	2.7	/	/	/
SMILES	PLAP act	Ecoli tolC	HePTP inhibitor	PostGolgi yeast	Ecoli WT expand	PostGolgi ctrl
COc1cccc(Oc2cnc(N)nc2-c2ccc(OC)cc2O)c1	0.9	33.5	6.2	-1.5	1.0	5.8
COc1ccc(OCCCCS)cc1	/	/	-23.1	/	/	/
CCOC(=O)C1CCN(Cc2ccc(N(C)C)cc2)CC1	1.1	-14.2	8.2	6.9	4.0	-0.1
COc1ccc(S(=O)(=O)Cc2ccc(C(=O)N3CCN(c4ccccc4F)CC3)o2)cc1	1.5	14.7	-7.1	-5.0	1.0	32.2*
Cc1ccc2c(c1)c(C)c(C)n2CC(O)Cn1nc(C)c(Br)c1C (stereo not given)	1.5	81.7*	/	-0.1	-8.0	17.5
CCCCN1C(=O)C(NC(=O)C2CC2)(C(F)(F)F)C2=C1CC(C)(C)CC2=O (stereo not given)	1.1	/	/	3.9	-3.0	16.2
C=CCc1ccccc1OCCOc1ccccc1/C=C1/SC(=S)N(C)C1=O	/	/	-8.9	/	/	/
CCOC(=O)C(=CNc1ccc(Br)cc1)C(=O)OCC	/	/	1.1	/	/	/
c1ccc(-c2nc(NCCCn3ccnc3)c3oc4ccccc4c3n2)cc1	1.7	/	/	4.5	4.0	27.2
CCOC(=O)c1c(-c2cccs2)csc1NC(=O)CN1CC(C)OC(C)C1 (stereo not given)	1.1	68.2*	10.6	-2.8	-15.0	43.5*
COc1ccc(N2CCN(CC(=O)Nc3nc4c(s3)CC(C)CC4)CC2)cc1 (stereo not given)	2.9*	100.0*	2.3	-0.5	-12.0	8.4
